# Results: ChEMBL document CHEMBL5661979, “Pharmacological inhibition of BMK1 suppresses tumor growth through promyelocytic leukemia protein” (Cancer Cell, 2010)
# Activity calls are given as the source filed them. The calls are words filed in the database; no cut-off is given here.
# Key:
# [1] = biological target: T1, Ribosomal protein S6 kinase alpha-1 (Homo sapiens, UniProt Q15418); assay: Inhibition of RSK1 domain 2 K2 site in human HeLa cells lysate at 50 uM pre incubated for 15 mins followed by ADP acyl phosphate probe addition and measured after 10 mins by LC-MS/MS analysis relative to control; type: subcellular; conditions: time 25.0 min
# [2] = biological target: Calcium/calmodulin-dependent protein kinase type II subunit gamma (Homo sapiens, UniProt Q13555); assay: Inhibition of CAMK2g in human HeLa cells lysate at 10 uM pre incubated for 15 mins followed by ATP acyl phosphate probe addition and measured after 10 mins by LC-MS/MS analysis relative to control; type: subcellular; conditions: time 25.0 min
# Method in brief: (§1)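 KiNativ-type profiling in HeLa lysate (5 mg/mL total protein). Lysate preincubated 15 min with inhibitor at 50, 10, 2, 0.8 or 0 μM, then ATP or ADP acylphosphate probe added (5 μM final) for 10 min. Reaction stopped with urea and analysed by targeted MS, using up to four fragment ions per kinase peptide-probe conjugate. % inhibition calculated against untreated lysate. Duplicate reactions.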
# [3] = biological target: T1, Ribosomal protein S6 kinase alpha-1; assay: Inhibition of RSK1 domain 2 K1 site in human HeLa cells lysate at 10 uM pre incubated for 15 mins followed by ADP acyl phosphate probe addition and measured after 10 mins by LC-MS/MS analysis relative to control; type: subcellular; conditions: time 25.0 min
# RPS6KA1/RPS6KA2/RPS6KA3 = RPS6KA1/RPS6KA2/RPS6KA3 (Homo sapiens, UniProt P51812+Q15349+Q15418); assay: Inhibition of RSK1/2/3 in human HeLa cells lysate at 50 uM pre incubated for 15 mins followed by ADP acyl phosphate probe addition and measured after 10 mins by LC-MS/MS analysis relative to control; type: subcellular; conditions: time 25.0 min
# [4] = biological target: Serine/threonine-protein kinase WNK1 (Homo sapiens, UniProt Q9H4A3); assay: Inhibition of Wnk1 in human HeLa cells lysate at 50 uM pre incubated for 15 mins followed by ATP acyl phosphate probe addition and measured after 10 mins by LC-MS/MS analysis relative to control; type: subcellular; conditions: time 25.0 min
# [5] = biological target: Calcium/calmodulin-dependent protein kinase type II subunit delta (Homo sapiens, UniProt Q13557); assay: Inhibition of CAMK2d in human HeLa cells lysate at 10 uM pre incubated for 15 mins followed by ATP acyl phosphate probe addition and measured after 10 mins by LC-MS/MS analysis relative to control; type: subcellular; conditions: time 25.0 min; method in brief: as §1
# [6] = biological target: Serine/threonine-protein kinase Nek1 (Homo sapiens) (UniProt Q96PY6); assay: Inhibition of NEK1 in human HeLa cells lysate at 2 uM pre incubated for 15 mins followed by ATP acyl phosphate probe addition and measured after 10 mins by LC-MS/MS analysis relative to control; type: subcellular; conditions: time 25.0 min
# [7] = biological target: Serine/threonine-protein kinase 38 (Homo sapiens, UniProt Q15208); assay: Inhibition of NDR1 in human HeLa cells lysate at 50 uM pre incubated for 15 mins followed by ATP acyl phosphate probe addition and measured after 10 mins by LC-MS/MS analysis relative to control; type: subcellular; conditions: time 25.0 min
# [8] = biological target: Mitogen-activated protein kinase 3 (Homo sapiens, UniProt P27361); assay: Inhibition of ERK1 in human HeLa cells lysate at 10 uM pre incubated for 15 mins followed by ADP acyl phosphate probe addition and measured after 10 mins by LC-MS/MS analysis relative to control; type: subcellular; conditions: time 25.0 min
# SRSF protein kinase 1 = SRSF protein kinase 1 (Homo sapiens, UniProt Q96SB4); assay: Inhibition of SRPK1 in human HeLa cells lysate at 10 uM pre incubated for 15 mins followed by ATP acyl phosphate probe addition and measured after 10 mins by LC-MS/MS analysis relative to control; type: subcellular; conditions: time 25.0 min
# [9] = biological target: Cyclin-dependent kinase 7 (Homo sapiens, UniProt P50613); assay: Inhibition of CDK7 in human HeLa cells lysate at 50 uM pre incubated for 15 mins followed by ATP acyl phosphate probe addition and measured after 10 mins by LC-MS/MS analysis relative to control; type: subcellular; conditions: time 25.0 min
# Method in brief: (§2)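 KiNativ profiling in HeLa lysate (5 mg/mL total protein). Lysate incubated 15 min with inhibitor at 50, 10, 2, 0.8 or 0 μM. ATP or ADP acylphosphate probe then added (5 μM final) and reacted 10 min. Reaction stopped with urea and analysed by targeted MS, using up to four fragment ions per kinase peptide-probe conjugate. % inhibition taken against untreated lysate. Run in duplicate.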
# [10] = biological target: Cyclin-dependent kinase 2 (Homo sapiens, UniProt P24941); assay: Inhibition of CDK2 K2 site in human HeLa cells lysate at 2 uM pre incubated for 15 mins followed by ADP acyl phosphate probe addition and measured after 10 mins by LC-MS/MS analysis relative to control; type: subcellular; conditions: time 25.0 min; method in brief: as §2
# [11] = biological target: Mitogen-activated protein kinase 7 (Mus musculus) (UniProt Q9WVS8); assay: Inhibition of BMK1 in mouse MEF cells assessed as increase in p21 protein expression at 5 uM incubated for 16 hrs by Western blot analysis; type: cell-based
# Method in brief: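 Pml+/+ or Pml−/− MEFs treated ±5 μM inhibitor for 16 h. Lysates western blotted for p21, quantified by densitometry and normalized to GAPDH, relative to untreated Pml+/+ MEF set as 1. n = 3, ±SEM.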
# [12] = biological target: Serine/threonine-protein kinase 16 (Homo sapiens, UniProt O75716); assay: Inhibition of MPSK1 in human HeLa cells lysate pre incubated for 15 mins followed by ATP acyl phosphate probe addition and measured after 10 mins by LC-MS/MS analysis; type: subcellular
# Serine/threonine-protein kinase 16, sequence (O75716 whole entry): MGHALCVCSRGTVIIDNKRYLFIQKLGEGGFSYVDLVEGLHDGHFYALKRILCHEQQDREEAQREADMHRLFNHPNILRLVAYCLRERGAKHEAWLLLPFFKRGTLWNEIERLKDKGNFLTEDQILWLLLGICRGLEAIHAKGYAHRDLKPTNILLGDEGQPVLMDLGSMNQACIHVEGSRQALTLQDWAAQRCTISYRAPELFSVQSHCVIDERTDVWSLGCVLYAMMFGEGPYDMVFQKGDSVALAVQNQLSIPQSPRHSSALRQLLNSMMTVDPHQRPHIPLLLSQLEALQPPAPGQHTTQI
# T1 sequence (Q15418 whole entry, the tested form may be a part): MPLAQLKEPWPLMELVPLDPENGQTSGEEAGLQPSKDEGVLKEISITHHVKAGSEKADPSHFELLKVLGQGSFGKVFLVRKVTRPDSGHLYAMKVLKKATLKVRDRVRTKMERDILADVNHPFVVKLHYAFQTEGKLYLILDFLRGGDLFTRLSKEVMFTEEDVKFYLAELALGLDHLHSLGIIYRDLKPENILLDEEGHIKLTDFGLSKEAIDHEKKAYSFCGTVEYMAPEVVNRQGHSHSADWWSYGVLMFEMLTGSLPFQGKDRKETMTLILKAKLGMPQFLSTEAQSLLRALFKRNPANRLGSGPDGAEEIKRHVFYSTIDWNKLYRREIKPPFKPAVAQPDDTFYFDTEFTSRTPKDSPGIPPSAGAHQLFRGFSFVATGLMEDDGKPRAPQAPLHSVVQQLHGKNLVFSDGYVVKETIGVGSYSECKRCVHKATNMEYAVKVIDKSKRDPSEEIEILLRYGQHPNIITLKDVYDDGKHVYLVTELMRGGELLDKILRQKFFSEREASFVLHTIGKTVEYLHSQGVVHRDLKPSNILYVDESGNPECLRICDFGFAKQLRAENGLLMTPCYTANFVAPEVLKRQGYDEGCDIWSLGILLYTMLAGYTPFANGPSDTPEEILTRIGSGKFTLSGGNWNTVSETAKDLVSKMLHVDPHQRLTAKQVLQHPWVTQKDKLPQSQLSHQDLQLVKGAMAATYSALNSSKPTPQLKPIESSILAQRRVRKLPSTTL
# Calcium/calmodulin-dependent protein kinase type II subunit gamma, sequence (Q13555 whole entry, the tested form may be a part): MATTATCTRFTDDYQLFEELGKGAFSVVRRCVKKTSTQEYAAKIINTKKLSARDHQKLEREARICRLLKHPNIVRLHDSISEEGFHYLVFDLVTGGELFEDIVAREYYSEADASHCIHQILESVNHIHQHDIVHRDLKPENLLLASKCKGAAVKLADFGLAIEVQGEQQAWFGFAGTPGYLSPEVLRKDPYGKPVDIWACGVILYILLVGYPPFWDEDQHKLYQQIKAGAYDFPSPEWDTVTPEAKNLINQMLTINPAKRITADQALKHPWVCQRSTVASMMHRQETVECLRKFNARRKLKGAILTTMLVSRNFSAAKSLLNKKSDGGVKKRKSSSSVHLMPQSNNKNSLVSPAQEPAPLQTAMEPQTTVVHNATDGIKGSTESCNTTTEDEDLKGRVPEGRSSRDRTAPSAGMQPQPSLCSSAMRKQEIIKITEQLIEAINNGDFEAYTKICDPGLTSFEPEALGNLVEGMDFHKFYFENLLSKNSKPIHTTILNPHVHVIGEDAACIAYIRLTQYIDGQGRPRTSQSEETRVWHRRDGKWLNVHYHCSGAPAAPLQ
# Serine/threonine-protein kinase 38, sequence (Q15208 2-465 limits assumed): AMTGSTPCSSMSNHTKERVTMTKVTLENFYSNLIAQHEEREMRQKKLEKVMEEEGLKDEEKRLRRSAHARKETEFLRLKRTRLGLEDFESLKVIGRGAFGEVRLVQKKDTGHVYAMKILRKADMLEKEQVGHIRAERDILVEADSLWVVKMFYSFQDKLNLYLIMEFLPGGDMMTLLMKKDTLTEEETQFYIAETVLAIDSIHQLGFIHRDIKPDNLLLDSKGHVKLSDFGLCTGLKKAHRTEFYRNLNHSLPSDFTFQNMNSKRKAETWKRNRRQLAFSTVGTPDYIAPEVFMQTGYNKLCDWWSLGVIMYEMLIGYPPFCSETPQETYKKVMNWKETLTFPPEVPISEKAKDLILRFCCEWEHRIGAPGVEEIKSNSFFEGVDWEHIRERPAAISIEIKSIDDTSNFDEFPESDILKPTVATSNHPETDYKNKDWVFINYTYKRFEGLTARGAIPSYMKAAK
# Mitogen-activated protein kinase 3, sequence (P27361 whole entry): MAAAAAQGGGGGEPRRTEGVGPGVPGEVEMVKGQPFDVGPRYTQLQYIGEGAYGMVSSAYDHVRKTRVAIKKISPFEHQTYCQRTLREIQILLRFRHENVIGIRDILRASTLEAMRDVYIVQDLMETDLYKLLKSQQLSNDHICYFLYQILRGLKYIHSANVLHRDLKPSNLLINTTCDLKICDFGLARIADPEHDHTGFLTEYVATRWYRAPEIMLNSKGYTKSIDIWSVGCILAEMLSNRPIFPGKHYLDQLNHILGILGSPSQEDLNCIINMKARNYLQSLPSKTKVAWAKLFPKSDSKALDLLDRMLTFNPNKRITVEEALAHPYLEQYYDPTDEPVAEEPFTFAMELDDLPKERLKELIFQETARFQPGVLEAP
# Calcium/calmodulin-dependent protein kinase type II subunit delta, sequence (Q13557 whole entry): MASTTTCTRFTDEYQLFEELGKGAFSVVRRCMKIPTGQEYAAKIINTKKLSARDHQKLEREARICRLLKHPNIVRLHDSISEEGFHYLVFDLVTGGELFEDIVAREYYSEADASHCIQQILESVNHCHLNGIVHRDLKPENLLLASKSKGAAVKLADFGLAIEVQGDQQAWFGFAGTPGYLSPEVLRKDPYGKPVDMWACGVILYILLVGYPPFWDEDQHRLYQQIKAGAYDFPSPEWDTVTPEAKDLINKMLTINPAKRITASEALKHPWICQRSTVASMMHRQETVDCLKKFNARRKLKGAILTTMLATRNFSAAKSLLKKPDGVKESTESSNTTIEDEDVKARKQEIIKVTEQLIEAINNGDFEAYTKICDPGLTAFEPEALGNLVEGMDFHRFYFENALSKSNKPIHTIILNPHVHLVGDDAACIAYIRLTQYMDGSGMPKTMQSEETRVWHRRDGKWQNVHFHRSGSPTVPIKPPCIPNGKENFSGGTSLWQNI
# Mitogen-activated protein kinase 7 (Mus musculus), sequence (Q9WVS8 whole entry): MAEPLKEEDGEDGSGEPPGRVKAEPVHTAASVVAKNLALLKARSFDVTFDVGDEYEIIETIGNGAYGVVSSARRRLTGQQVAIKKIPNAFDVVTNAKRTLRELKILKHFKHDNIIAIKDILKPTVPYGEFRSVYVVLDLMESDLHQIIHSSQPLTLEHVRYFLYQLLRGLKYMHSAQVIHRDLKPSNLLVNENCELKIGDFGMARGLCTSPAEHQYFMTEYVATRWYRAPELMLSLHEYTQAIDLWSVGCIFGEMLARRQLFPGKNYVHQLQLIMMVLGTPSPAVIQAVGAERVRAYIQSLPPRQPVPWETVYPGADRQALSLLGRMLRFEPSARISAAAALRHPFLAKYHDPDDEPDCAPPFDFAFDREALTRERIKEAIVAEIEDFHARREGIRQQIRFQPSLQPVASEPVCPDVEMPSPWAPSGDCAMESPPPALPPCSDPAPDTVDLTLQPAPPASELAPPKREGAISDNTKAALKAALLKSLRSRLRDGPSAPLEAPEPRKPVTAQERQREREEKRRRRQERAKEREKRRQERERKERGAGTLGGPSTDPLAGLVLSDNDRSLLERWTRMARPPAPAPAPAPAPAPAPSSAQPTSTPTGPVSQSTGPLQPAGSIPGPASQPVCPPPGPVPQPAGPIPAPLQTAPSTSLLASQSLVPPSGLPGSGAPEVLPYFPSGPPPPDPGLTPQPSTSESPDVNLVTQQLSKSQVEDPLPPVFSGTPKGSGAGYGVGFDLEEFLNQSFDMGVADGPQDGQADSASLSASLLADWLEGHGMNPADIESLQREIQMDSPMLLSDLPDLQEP
# Serine/threonine-protein kinase Nek1 (Homo sapiens), sequence (Q96PY6 whole entry): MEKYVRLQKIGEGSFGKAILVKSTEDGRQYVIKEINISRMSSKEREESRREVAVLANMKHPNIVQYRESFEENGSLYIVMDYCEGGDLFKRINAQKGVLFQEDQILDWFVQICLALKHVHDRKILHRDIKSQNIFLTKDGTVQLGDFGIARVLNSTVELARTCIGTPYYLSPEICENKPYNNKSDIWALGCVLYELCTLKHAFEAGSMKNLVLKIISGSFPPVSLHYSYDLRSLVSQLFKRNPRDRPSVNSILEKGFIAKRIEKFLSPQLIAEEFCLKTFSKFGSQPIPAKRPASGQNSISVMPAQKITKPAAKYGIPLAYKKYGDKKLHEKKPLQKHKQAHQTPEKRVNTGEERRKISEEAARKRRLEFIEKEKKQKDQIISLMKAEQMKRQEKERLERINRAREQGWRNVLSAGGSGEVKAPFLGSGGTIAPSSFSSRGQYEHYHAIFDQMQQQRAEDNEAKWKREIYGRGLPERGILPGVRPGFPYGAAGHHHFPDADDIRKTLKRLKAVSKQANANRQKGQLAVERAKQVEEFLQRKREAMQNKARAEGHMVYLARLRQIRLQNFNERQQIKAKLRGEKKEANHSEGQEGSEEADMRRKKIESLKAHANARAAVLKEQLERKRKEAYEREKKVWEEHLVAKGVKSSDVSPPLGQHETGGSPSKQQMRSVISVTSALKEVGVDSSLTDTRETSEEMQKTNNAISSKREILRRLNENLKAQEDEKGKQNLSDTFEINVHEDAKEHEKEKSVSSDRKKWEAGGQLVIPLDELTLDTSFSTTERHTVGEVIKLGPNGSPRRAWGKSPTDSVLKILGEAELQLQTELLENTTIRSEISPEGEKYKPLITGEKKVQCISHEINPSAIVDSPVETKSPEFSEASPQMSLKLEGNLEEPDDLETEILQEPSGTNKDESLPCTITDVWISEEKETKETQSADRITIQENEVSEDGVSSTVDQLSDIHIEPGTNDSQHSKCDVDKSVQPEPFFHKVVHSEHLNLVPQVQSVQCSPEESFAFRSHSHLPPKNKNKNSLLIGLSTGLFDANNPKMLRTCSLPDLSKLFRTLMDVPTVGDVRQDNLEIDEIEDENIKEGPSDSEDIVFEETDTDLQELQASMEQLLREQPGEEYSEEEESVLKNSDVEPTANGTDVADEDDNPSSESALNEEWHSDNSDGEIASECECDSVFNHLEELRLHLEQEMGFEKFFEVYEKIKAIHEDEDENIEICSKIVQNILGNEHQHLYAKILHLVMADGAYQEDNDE
smiles,measurement,setting,value
CCOc1cc(N2CCC(O)CC2)ccc1Nc1ncc2c(n1)N(C)c1ccccc1C(=O)N2C,inhibition,[1],65.6%
same,inhibition,[2],-8.6%
same,inhibition,[3],23.4%
same,inhibition,RPS6KA1/RPS6KA2/RPS6KA3,-2.1%
same,inhibition,[4],-9.5%
same,inhibition,[5],3.2%
same,inhibition,[6],6.1%
same,inhibition,[7],5.3%
same,inhibition,[8],-3.9%
same,inhibition,SRSF protein kinase 1,1.3%
same,inhibition,[9],-0.5%
same,inhibition,[10],9.8%
same,inhibition,[11],Active
same,IC50,[12],> 50 µM
